# Source: PubChem
# PLC-gamma1 inh: blocks human PLC-gamma1 enzyme activity. P19174. purified PLC-gamma1, fluorogenic substrate, fluorescence. inhibition, % at 12.2 µM. 0.84% of 370,000 active; in the data active = inhibition above about 9.5%
# Target sequence (P19174 whole entry, looked up): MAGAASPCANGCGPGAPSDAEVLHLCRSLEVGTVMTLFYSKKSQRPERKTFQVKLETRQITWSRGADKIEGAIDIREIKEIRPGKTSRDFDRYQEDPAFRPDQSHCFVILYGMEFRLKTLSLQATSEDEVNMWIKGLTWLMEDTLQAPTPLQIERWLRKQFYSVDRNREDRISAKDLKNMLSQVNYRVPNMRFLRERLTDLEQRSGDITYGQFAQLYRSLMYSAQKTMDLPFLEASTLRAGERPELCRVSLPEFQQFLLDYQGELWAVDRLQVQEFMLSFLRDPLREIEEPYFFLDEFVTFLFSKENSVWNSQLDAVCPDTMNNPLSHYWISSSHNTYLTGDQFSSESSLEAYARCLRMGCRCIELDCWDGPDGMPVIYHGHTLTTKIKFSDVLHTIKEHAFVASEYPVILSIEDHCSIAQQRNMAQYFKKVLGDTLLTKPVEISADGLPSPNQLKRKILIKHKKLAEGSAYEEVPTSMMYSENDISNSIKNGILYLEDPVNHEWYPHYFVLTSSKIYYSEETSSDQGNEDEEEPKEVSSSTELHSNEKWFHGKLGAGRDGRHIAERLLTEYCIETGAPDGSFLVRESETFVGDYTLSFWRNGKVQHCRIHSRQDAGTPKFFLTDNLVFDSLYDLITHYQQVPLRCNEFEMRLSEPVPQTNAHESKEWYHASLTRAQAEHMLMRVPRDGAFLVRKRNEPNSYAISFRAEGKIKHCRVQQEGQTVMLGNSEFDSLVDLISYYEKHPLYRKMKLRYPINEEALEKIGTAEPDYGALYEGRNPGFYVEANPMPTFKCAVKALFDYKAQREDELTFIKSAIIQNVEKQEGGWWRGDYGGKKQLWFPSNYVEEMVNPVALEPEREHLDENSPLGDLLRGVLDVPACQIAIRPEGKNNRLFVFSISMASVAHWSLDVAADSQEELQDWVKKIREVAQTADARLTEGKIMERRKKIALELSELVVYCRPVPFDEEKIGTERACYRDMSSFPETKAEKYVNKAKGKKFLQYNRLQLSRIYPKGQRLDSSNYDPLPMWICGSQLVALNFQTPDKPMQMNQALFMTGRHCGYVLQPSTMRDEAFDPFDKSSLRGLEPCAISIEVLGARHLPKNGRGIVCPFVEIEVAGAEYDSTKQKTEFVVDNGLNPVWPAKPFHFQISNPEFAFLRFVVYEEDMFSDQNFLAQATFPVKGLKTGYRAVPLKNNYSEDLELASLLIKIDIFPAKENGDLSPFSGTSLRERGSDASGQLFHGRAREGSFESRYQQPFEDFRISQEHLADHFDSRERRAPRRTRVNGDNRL
# ADAM10 inh: ADAM10 inhibition, QFRET primary screen | recombinant ADAM10, EDANS/DABCYL FRET peptide cleavage, 3 h | inhibition, % at 7 µM | 0.62% of 370,000 active | AID 720582;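 active = inhibition above a per-campaign cutoff equal to the mean of compounds falling between control-based bounds plus 3 SD, cut at about 20% in these data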
# ADAM17 inh: ADAM17 inhibition, QFRET primary screen | P78536 | recombinant ADAM17, EDANS/DABCYL FRET peptide cleavage | inhibition, % at 6.95 µM | 0.83% of 370,000 active;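 active = inhibition above the mean of compounds lying between control limits plus 3 SD, set per campaign, cut at about 8.5% in these data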
# TbMetRS inhib: Trypanosoma brucei MetRS inhibition; inhibition, % at 11.9 µM; purified T. brucei MetRS, ATP depletion, Kinase-Glo luminescence; AID 624268; 0.4% of 360,000 active;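 active = inhibition above a per-plate cutoff of the control wells' mean inhibition plus 3 SD, cut at about 5.5% in these data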
#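 Material – parasite MetRS enzyme · Medium – HEPES-MgCl2-KCl buffer plus DTT, spermine, BSA, pyrophosphatase · Reagent – ATP, methionine and E. coli bulk tRNA substrates · Times – 15 min enzyme-compound preincubation, 2 h reaction, 10 min detection, 25 °C · Measured by – luminescence of leftover ATP · Evaluation – percent inhibition relative to median high and low control wells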
# PLCb3 inh: inhibitors of human phospholipase C beta3 | Q01970 | Purified PLC-beta3, fluorogenic substrate, fluorescence | inhibition, % at 12.2 µM | 0.18% of 370,000 active | AID 720704
# ADAM10 counter: counter-screen for ADAM17 exosite inhibitors: inhibitors of human ADAM10 | shares compounds with ADAM17 inh | recombinant ADAM10, EDANS/DABCYL FRET peptide cleavage, 3 h | inhibition, % at 6.95 µM | 47% of 2,900 active | AID 743256;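 active = mean inhibition over the triplicate runs exceeds the activity threshold set in the earlier primary screen, cut at about 20% in these data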
# ADAM17 confirm: human ADAM17 inhibition, confirmation; 65% of 2,900 active; shares compounds with ADAM17 inh; inhibition, % at 6.95 µM; recombinant ADAM17, EDANS/DABCYL QFRET peptide cleavage;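 active = mean inhibition across replicates above the hit cutoff set in the primary screen, cut at about 8.5% in these data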
# PLCgamma1 ctr: inhibits human PLC-gamma1 in PLC-beta3 counter-screen | shares compounds with PLC-gamma1 inh | purified PLC-gamma1, fluorogenic substrate, fluorescence | inhibition, % at 12.3 µM | 3.1% of 3,300 active | AID 743258; in the data active = inhibition above about 9.5%
# PLCbeta3 conf: human PLC-beta3 inhibition, confirmation | shares compounds with PLC-gamma1 inh | purified PLC-beta3, fluorogenic substrate fluorescence | inhibition, % at 12.3 µM | 1% of 3,300 active
# Hits are given with their value; n = inactive; x = no result shown. Hits are enriched below; roughly 2.3% of the tested compounds scored in any of these assays. Rule as the data show it, unless noted: active = inhibition above about 11%; inactive = the rest.
SMILES,PLC-gamma1 inh,ADAM10 inh,ADAM17 inh,TbMetRS inhib,PLCb3 inh,ADAM10 counter,ADAM17 confirm,PLCgamma1 ctr,PLCbeta3 conf
Cc1cc(C)c(C)c(S(=O)(=O)N2CCC(C(=O)NCc3cccs3)CC2)c1C,12,n,8.8,n,n,n,n,n,n
NC(=O)c1ccc(NC(=O)COC(=O)c2ccc(Br)c(S(=O)(=O)N3CCOCC3)c2)cc1,n,n,n,n,n,x,x,x,x
N=c1c2c(ccn1CCCCc1ccccc1)Oc1ccc3ccccc3c1C2c1ccccc1 (stereo unspecified),n,n,9.6,x,n,20.4,14.4,x,x
O=C(NN=C1CCCC1)c1ccccc1OCc1ccc(Cl)cc1,n,n,n,n,n,x,x,x,x
CCOC(=O)N1CCC(NC(=O)CS(=O)(=O)Cc2nc(-c3cccc(Cl)c3)oc2C)CC1,n,n,9.6,n,n,n,n,x,x
CCCCOCCCNC(=O)C[C@H]1C[C@@]2(C(=O)OC)C(=C[C@H](C3CCCC3)O[C@@H]2C)N(Cc2ccc(Cl)cc2Cl)C1=O,n,n,n,x,n,x,x,x,x
CCCCCCn1c(=O)n2n(c1=O)C[C@]1(OC(=O)NCC3CCCCC3)CN(S(=O)(=O)c3ccc(C)cc3)C[C@]1(O)C2,n,n,n,n,n,x,x,x,x
O=C(Nc1cccc(O)c1)C1CC(c2ccc(Cl)cc2)=NO1 (stereo unspecified),n,n,n,n,n,x,x,x,x
Cc1ccc(C(=O)c2cn[nH]c2-c2ccccc2O)cc1,14.1,n,8.8,n,n,n,n,n,n
COC(=O)[C@]12C[C@H](CC(=O)N3CCN(C(=O)C4CC4)CC3)C(=O)N(Cc3cccc4ccccc34)C1=C[C@H](COCc1ccccc1)O[C@@H]2C,14.1,n,10.0,x,n,23.6,19.8,n,n
CCOC(=O)c1oc2cc(O)cc(C)c2c(=O)c1-c1cscn1,n,n,10,n,12,n,n,n,n
Cc1ccc(NS(=O)(=O)c2ccc(NC(=O)CSc3ccc(Cl)cc3)cc2)c(C)c1,12.8,n,9.0,n,n,27.8,10.9,n,n
COc1ccc(S(=O)(=O)Nc2ccc3c(c2)CC(=O)N([C@@H](C)CO)C[C@H](C)[C@@H](CN(C)S(=O)(=O)c2ccc(F)cc2)O3)cc1,10.8,n,10.4,n,n,n,n,n,n
COc1cc(/C=N\NC(=O)c2ccccc2F)ccc1Oc1ccc([N+](=O)[O-])cn1,9.6,n,10.0,n,n,n,n,n,n
CC(C)C1C(=O)N(Cc2cn(Cc3ccco3)nn2)CCS(=O)(=O)N1Cc1ccc(-c2ccc(F)cc2)cc1 (stereo unspecified),n,n,n,n,n,x,x,x,x
Cc1ccc(-n2nnnc2CNC(=O)C2CC(=O)N(c3ccccc3)C2)cc1C (stereo unspecified),13,n,9.4,n,n,n,n,n,n
CC(C)NS(=O)(=O)c1ccc(CCC(=O)Nc2cc(Cl)ccc2Oc2ccccc2)cc1,x,x,x,n,x,x,x,x,x
COc1ccc(NC(=O)N(C)C[C@H]2OCc3cn(nn3)CCCC(=O)N([C@@H](C)CO)C[C@@H]2C)cc1,n,n,n,n,n,x,x,x,x
O=C(Nc1cccc(S(=O)(=O)C(F)F)c1)c1ccc(S(=O)(=O)N2CCOCC2)cc1,n,n,11.3,n,12.7,n,9.6,n,n
CCC(=O)OCCCN1CCC2(CCCCC2)C1=O,n,n,n,x,n,x,x,x,x
C=CCn1c(NC(C)c2cc(Cl)ccc2O)nc2ccccc21 (stereo unspecified),n,n,n,n,n,x,x,x,x
COC(=O)[C@]12C[C@H](CC(=O)NCc3ccc(C)o3)C(=O)N(Cc3ccccc3)C1=C[C@H](C(C)(C)C)O[C@@H]2C,10.2,n,10.2,x,n,n,n,n,n
OC(c1ccc(Cl)cc1)c1ncc(-c2ccccc2F)[nH]1 (stereo unspecified),n,n,n,n,n,x,x,x,x
N#CC(C#N)=C1C=C2C=C(N3CCCCCC3)CCC2CC1 (stereo unspecified),n,n,9.7,n,n,n,n,x,x
COc1cc(COC(=O)Oc2ccc(CNC(C)=O)cc2OC)c([N+](=O)[O-])cc1OC,n,n,10.0,n,n,n,n,x,x
CC1=C(C(=O)N(C(C)C)C(C)C)CC(CC(=O)NCc2cccc3ccccc23)C(=O)N1Cc1ccccc1 (stereo unspecified),n,n,n,n,n,x,x,x,x
